This note sets out measurements from ChEMBL document CHEMBL3526116, “Toxicological evaluation of acyl glucuronides of nonsteroidal anti-inflammatory drugs using human embryonic kidney 293 cells stably expressing human UDP-glucuronosyltransferase and human hepatocytes” (Drug Metab Dispos, 2011).

Data set [1] concerns HEK293. Briefly: Cytotoxicity against HEK293 cells expressing UGT1A3 assessed as decrease in cell viability at 1 mM measured at 24 hrs by MTT assay. In kind it is ADME, cell-based. As to conditions: human, hek293, 24 h, 1000 µM.
Data set [2] concerns HEK293. Briefly: Cytotoxicity against HEK293 cells expressing UGT1A4 assessed as decrease in cell viability at 0.1 mM measured at 24 hrs […]. In kind it is ADME, cell-based. As to conditions: human, hek293, 24 h, 100 µM.
Data set [3] relates to HEK293. The experiment in a line: Cytotoxicity against HEK293 cells expressing UGT assessed as decrease in cell viability at 0.1 mM measured up to 72 hrs by MTT assay. It counts as ADME, cell-based. As to conditions: human, hek293, 72 h, 100 µM. A digest of the protocol:
(§1)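 Mock and UGT1A3/UGT1A4 stable HEK293 cells given drug for up to 72 h; viability measured by WST-8-based MTT assay.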
(In general: Tetrazolium dyes change colour on reduction, which living cells bring about.)

Data set [4] deals with HEK293. Briefly: Cytotoxicity against HEK293 cells expressing UGT1A3 assessed as decrease in cell viability at 0.1 mM measured at 24 hrs by MTT assay. It counts as ADME, cell-based. As to conditions: human, hek293, 24 h, 100 µM.
Data set [5] deals with Hepatocyte. The experiment in a line: Drug level in human hepatocytes assessed per 2 x 10^5 cells treated with ibuprofen at 1 mM measured at 6 hrs by LC-MS/MS analysis in absence of acyl glucuronidation inhibitor (-)-borneol. It counts as ADME, cell-based. As to conditions: 1000 µM.
Data set [6] can be described thus: Drug level in cell culture medium treated with ibuprofen at 1 mM measured at 6 hrs by LC-MS/MS analysis in absence of acyl glucuronidation inhibitor (-)-borneol. It counts as physicochemical. As to conditions: 1000 µM.
Data set [7] in a line: Drug level in cell culture medium treated with ibuprofen at 1 mM measured at 6 hrs by LC-MS/MS analysis in presence of acyl glucuronidation inhibitor (-)-borneol. It counts as physicochemical. As to conditions: 1000 µM.
For data set [8], the system named is Nucleic Acid. The experiment in a line: Ratio of drug level in human hepatocytes to HEK293 cells expressing UGT1A3 treated with ibuprofen at 1 mM. In kind it is ADME, cell-based, Hepatocyte. As to conditions: 1000 µM. A digest of the protocol: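 Acyl glucuronide in cell fraction (pmol/2 x 10^5 cells) by LC-MS/MS after 6 h exposure in human hepatocytes without (-)-borneol, set against HEK/UGT1A3 cells (2 x 10^5 cells/well, DMEM with 0.5% FBS) exposed to the same drug level; cells pelleted at 3000 x g, resuspended in PBS, extracted with methanol/acetic acid.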

The target of data set [9] is T1, UDP-glucuronosyltransferase 1A3 (Homo sapiens, UniProt P35503).
T1 sequence (P35503 whole entry): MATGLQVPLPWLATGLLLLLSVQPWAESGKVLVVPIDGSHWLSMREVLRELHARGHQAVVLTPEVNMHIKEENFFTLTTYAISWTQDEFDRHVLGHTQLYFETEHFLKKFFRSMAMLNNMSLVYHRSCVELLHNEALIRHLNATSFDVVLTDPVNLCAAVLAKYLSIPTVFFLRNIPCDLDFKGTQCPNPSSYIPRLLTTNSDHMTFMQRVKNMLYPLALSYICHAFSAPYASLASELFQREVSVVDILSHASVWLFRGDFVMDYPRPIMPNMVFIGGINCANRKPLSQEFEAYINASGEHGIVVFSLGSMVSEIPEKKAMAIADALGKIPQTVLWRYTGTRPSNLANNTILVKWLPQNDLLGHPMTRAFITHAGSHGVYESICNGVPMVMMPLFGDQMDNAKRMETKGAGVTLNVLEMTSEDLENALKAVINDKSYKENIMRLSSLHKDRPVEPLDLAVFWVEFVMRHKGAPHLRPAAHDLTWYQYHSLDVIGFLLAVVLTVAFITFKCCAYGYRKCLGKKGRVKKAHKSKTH
Briefly: Activity of human UGT1A3 expressed in HEK293 cells assessed as enzyme-mediated compound formation per 2 x 10^5 cells treated with ibuprofen at 1 mM measured at 24 hrs by LC-MS/MS analysis. In kind it is ADME, cell-based. As to conditions: hek293, 24 h, 1000 µM. A digest of the protocol: (§2)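 HEK293 stably expressing human UGT1A3 (G418-selected), 2 x 10^5 cells/well in 1 mL DMEM with 0.5% FBS, exposed immediately to drug for 6, 12 or 24 h; DMSO ≤0.1% final. Cells and medium separated by centrifugation, cell fraction resuspended in PBS; aliquots mixed 1:1 with methanol/acetic acid (100:1), spun, supernatant analysed by LC-MS/MS. Triplicate determinations, mean ± SD.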

Data set [10] addresses T1, UDP-glucuronosyltransferase 1A3. Briefly: Activity of human UGT1A3 expressed in HEK293 cells assessed as enzyme-mediated compound formation in cell culture medium treated with ibuprofen at 1 mM measured at 6 to 24 hrs by LC-MS/MS analysis. It counts as ADME, cell-based. As to conditions: hek293, 1000 µM. A digest of the protocol: as §2
Data set [11] shares this target. Briefly: Activity of human UGT1A3 expressed in HEK293 cells assessed as enzyme-mediated compound formation in cell culture medium treated with ibuprofen at 1 mM by LC-MS/MS analysis. In kind it is ADME, cell-based. As to conditions: hek293, 1000 µM, TDE = time-dependent effect. In a few lines: as §2
Data set [12] deals with Hepatocyte. The experiment in a line: Drug level in human hepatocytes assessed per 2 x 10^5 cells treated with ibuprofen at 1 mM measured at 6 hrs by LC-MS/MS analysis in presence of acyl glucuronidation inhibitor (-)-borneol. As to conditions: 1000 µM. It counts as ADME, cell-based.
Data set [13] has as its system HEK293. The experiment in a line: Cytotoxicity against HEK293 cells expressing UGT1A4 assessed as decrease in cell viability at 1 mM measured at 24 hrs by MTT assay. It counts as ADME, cell-based. As to conditions: human, hek293, 24 h, 1000 µM.
Data set [14] relates to HEK293. The experiment in a line: Cytotoxicity against HEK293 cells expressing UGT assessed as decrease in cell viability at 1 mM measured up to 72 hrs by MTT assay. In kind it is ADME, cell-based. As to conditions: human, hek293, 72 h, 1000 µM. A digest of the protocol:
as §1

Take `Cc1cccc(Nc2ccccc2C(=O)O)c1C` [MEFENAMIC ACID]: in data set [1], the Activity entry is given as “Non-toxic”.
Take `Cc1cc(CC(=O)O)n(C)c1C(=O)c1ccc(Cl)cc1` [ZOMEPIRAC]: the Activity entry in data set [2], in data set [3] and in data set [4] was “Non-toxic” each time.
Consider `CC(C)Cc1ccc(C(C)C(=O)O[C@@H]2O[C@H](C(=O)O)[C@@H](O)[C@H](O)[C@H]2O)cc1` (some centres not stated), for which the Drug metabolism in data set [5] was 27.7 pmol; in data set [6], 1156.7 pmol/mL; in data set [7] it was 126.5 pmol/mL; in [9] it was 7.2 pmol; in data set [10] it was 114.7 pmol/mL; in [11] it was “tde”. Besides, the Drug metabolism in [12] worked out at 3.5 pmol. The Ratio in data set [8] turned out to be 6.
Consider `CC(C)(Oc1ccc(CCNC(=O)c2ccc(Cl)cc2)cc1)C(=O)O` [BEZAFIBRATE], for which, in data set [1], the Activity entry is given as “Non-toxic”.
Still for that read-out and setting: then `O=C(O)c1cccnc1Nc1cccc(C(F)(F)F)c1` [NIFLUMIC ACID], with “Non-toxic”; and `CCCN(CCC)S(=O)(=O)c1ccc(C(=O)O)cc1` [PROBENECID], with “Non-toxic”; and `CC(=O)Oc1ccccc1C(=O)O` [ASPIRIN], with “Non-toxic”.
With `Cc1ccc(C)c(OCCCC(C)(C)C(=O)O)c1` [GEMFIBROZIL], the Activity result in data set [13], in data set [14] and in [1] was “Non-toxic” throughout.
Consider `O=C(O)c1ccccc1O` [SALICYLIC ACID], for which the Activity entry in data set [13], in [14] and in [1] was “Non-toxic” in each case.
